Assay results: ChEMBL document CHEMBL1141072, “Conformationally constrained analogues of diacylglycerol (DAG). 25. Exploration of the sn-1 and sn-2 carbonyl functionality reveals the essential role of the sn-1 carbonyl at the lipid interface in the binding of DAG-lactones to protein kinase C” (J Med Chem, 2005)

Tests used:
[1] = biological target: Protein kinase C alpha type (Homo sapiens, UniProt P17252); test: Inhibition of [3H]PDBu binding to recombinant protein kinase C alpha was determined at pH 7.4, 37 degree C for 5 min
How it was run: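 PKCα displacement of [3H]PDBu in 50 mM Tris-HCl, 100 μg/ml phosphatidylserine, 4 mg/ml bovine IgG and 0.1 mM CaCl2, with a range of competitor concentrations. After incubation, chilled 7 min and 35% PEG added, then 10 min on ice and spun at 4 °C. Pellet bound radioactivity counted. Nonspecific binding measured with 64 μM unlabeled PDBu. Expressed as Ki.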

[2] = biological target: T1, Protein kinase C delta type (Homo sapiens, UniProt Q05655); test: Inhibition of [3H]-PDBu binding to C1b domain of protein kinase C delta without phosphatidylserine
How it was run: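 GST-tagged δC1b expressed in BL-21 (DE3) E. coli and purified on glutathione spin columns, purity checked by SDS-PAGE. Competition with [3H]PDBu run in 50 mM Tris-HCl pH 7.4, 4 mg/ml bovine IgG, 1 mM EGTA, no phosphatidylserine, 10 min at 18 °C. Bound ligand separated by PEG precipitation on ice and counted by scintillation. Nonspecific binding taken with 64 μM unlabeled PDBu. Ki derived.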

[3] = biological target: T1, Protein kinase C delta type; test: Inhibition of [3H]PDBu binding to C1b domain of protein kinase C delta with phosphatidylserine
How it was run: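 δC1b domain as GST fusion, expressed in BL-21 (DE3) E. coli and spin-purified. Assay buffer 50 mM Tris-HCl pH 7.4 with 100 μg/ml phosphatidylserine, 4 mg/ml bovine IgG and 1 mM EGTA, plus [3H]PDBu and varied competitor. Incubated 10 min at 18 °C, then precipitated with PEG and pellet counted. Specific binding is total minus binding with 64 μM cold PDBu. Ki reported.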

T1 sequence (Q05655 whole entry, the tested form may be a part): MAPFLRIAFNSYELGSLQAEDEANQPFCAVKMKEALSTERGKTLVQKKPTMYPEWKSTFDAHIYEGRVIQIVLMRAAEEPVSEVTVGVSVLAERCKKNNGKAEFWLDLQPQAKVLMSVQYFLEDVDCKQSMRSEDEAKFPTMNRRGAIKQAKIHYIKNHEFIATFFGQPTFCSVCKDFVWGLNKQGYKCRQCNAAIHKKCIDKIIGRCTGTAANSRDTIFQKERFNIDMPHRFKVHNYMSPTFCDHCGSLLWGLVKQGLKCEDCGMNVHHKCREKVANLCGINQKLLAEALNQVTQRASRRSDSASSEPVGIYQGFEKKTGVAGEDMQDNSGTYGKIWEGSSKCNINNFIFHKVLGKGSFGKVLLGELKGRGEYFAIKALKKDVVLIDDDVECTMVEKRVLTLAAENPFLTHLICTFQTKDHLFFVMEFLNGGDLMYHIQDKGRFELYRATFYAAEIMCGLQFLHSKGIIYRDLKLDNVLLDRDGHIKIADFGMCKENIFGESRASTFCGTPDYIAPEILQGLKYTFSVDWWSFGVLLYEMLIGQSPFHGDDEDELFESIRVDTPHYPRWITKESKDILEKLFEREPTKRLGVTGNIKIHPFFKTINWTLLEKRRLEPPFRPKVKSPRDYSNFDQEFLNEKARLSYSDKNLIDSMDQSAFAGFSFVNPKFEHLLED

Row | SMILES | Ki [1] [µM] | Ki [2] [µM] | Ki [3] [µM]
1 | CC(C)CC(C/C=C1\CC(CO)(COC(=O)C(C)(C)C)OC1=O)CC(C)C (stereo unspecified) | 0.00325 | 0.103 | –
2 | CC(C)CC(C/C=C1/CC(CO)(COCC(C)(C)C)OC1=O)CC(C)C (stereo unspecified) | 5.87 | – | 2.14
3 | CC(C)CC(C/C=C1\CC(CO)(COC(=O)C(C)(C)C)OC1=S)CC(C)C (stereo unspecified) | 0.0237 | 0.173 | 0.00313
4 | CC(C)CC(C/C=C1\CC(CO)(COC(=S)C(C)(C)C)OC1=O)CC(C)C (stereo unspecified) | 0.113 | 0.606 | 0.0206

Further molecules by falling Ki [1], results first:

Row | Ki [1] [µM] | Ki [2] [µM] | Ki [3] [µM] | SMILES
5 | 14.3 | 101 | 1.89 | CC(C)CC(C/C=C1\CC(CO)(COCC(C)(C)C)OC1=O)CC(C)C (stereo unspecified)
6 | 0.622 | 6.62 | 0.219 | CC(C)CC(C/C=C1/COC(CO)(COC(=O)C(C)(C)C)C1)CC(C)C (stereo unspecified)
